Only a selection was taken, and hits are over-represented in it overall.
Hsp70 activator = transcriptional activators of Hsp70 | HeLa Hsp70 promoter luciferase reporter, luminescence; scaled: vehicle 0, proteasome-inhibitor control 100% | activation, % at 10 µM | 200,000 compounds, 0.04% hits;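 active means activation above the mean across all tested compounds plus 3 SD, cutoff set per campaign, cut at about 5.5% in these data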;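 further: 100% = MG132 at 30 µM as the positive control and 0% = DMSO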
T cruzi inh = T. cruzi replication inhibition; T. cruzi beta-gal in NIH3T3, luminescence, 90 h; inhibition, % (test concentration not listed); 300,000 compounds, 1.4% hits; AID 1885;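 active means mean inhibition across valid replicates above about 55%, limit read from the data; inconclusive means mean below that limit but half or more replicates reach it; inactive means mean below it, under half of replicates reach it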;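 further: signal also drops with host cell toxicity which is not excluded here; 0% = plate median of DMSO wells and 100% = zero luminescence signal; higher percent means less beta-gal luminescence so fewer parasites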
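System: Mouse NIH/3T3 fibroblasts infected with β-gal-expressing T. cruzi Tulahuen C4 | Quantity: NIH/3T3 cells, 5,000 per well | Reagent: 5000 reporter trypomastigotes per well | Dosing: Compound pinned at 50 nL/well, DMSO | Schedule: 3 h host attachment, then at least 90 h co-culture | Detection: GalScreen luminescence, 60 min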
L major viab = reduces viability of Leishmania major promastigotes. AID 1063. resazurin fluorescence viability. inhibition, % at 10 µM. 200,000 compounds, 9% hits; in the data active means inhibition above about 50%;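 further: promastigotes grown with compound for 44 hours at 28 °C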
HSF-1 act = increases HSF-1 driven luciferase reporter signal. NIH3T3-HGL HSF-1 luciferase reporter, MG132, 8 h; 100% = twice DMSO control signal. activation, % at 9 µM. 300,000 compounds, 1.7% hits. AID 504408;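 active means mean replicate activation of at least 50% with a set share of replicates each reaching 50%; inconclusive means only one of those two conditions met; inactive means mean below 50% and too few replicates reaching it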;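 further: 0% = median of the neutral control wells and 100% = twice that signal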
HSF1 inhib = HSF1 inhibition; activity change, negative = inhibition, % at 7.5 µM (by protocol); NIH3T3-HGL HSE-luciferase, MG132-induced, luminescence 8 h; active compounds read low; 300,000 compounds, 0.77% hits; AID 2098;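 active means more than half of replicate wells show activity change below -50%, luminescence cut by over half; inconclusive means some wells, but at most half, below -50%; inactive means no replicate well below -50%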;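 further: luciferase reports HSF-1 transcriptional activity via heat shock element; 0% = median of DMSO wells and -100% = zero luminescence signal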
* hit, by the source's call; ? = inconclusive; . = no result given.

SMILES	Hsp70 activator	T cruzi inh	L major viab	HSF-1 act	HSF1 inhib
CN(C)CCn1nnc2c(=O)oc3ccccc3c21	-0.1	-26.1	-8.4	9.8	6.3
COc1ccc(OC)c(-n2c(SC)nnc2-c2c[nH]c3ccccc23)c1	-0.1	25.8	65.2*	5.3	2.8
CCOC(=O)/C(=C\c1ccccc1)NC(=O)c1ccccc1	.	9.1	.	15.5	12.9
C=CCn1c(C)cc(C(=O)COC(=O)c2ccc3c(c2)NC(=O)CS3)c1C	-0.6	-16.8	-1.4	12.2	-4.3
COC(=O)CC/C(O)=C1\C(=O)CC(C)(C)CC1=NCc1nc2ccccc2[nH]1	-0.3	6.9	-3.6	2.2	-0.8
CC1(C)CC(CCNS(=O)(=O)c2ccccc2)(c2ccccc2)CCO1 (stereo not given)	0.0	3.3	99.6*	-1.6	4.3
CC1CCCC(N2C(=O)NC(NC(=O)c3ccco3)(C(F)(F)F)C2=O)C1C (stereo not given)	-0.1	0.2	56.0*	5.0	6.6
Cc1ccc(NC(=O)COc2ccc(Br)cc2C)cc1	0.0	-6.7	-5.5	42.5	23.2
COc1ccc(OC)c(NC(=O)CSc2nc3ccccc3cc2Cc2ccccc2)c1	-0.4	9.9	82.1*	-65.0	-54.2*
COc1cc(/C=N\n2nnnc2N)ccc1OCc1ccc(F)cc1	-0.1	-8.8	-3.2	20.8	0.6
O=C(NCc1ccc(F)cc1)c1nc(-c2cccs2)no1	0.2	-3.0	-4.8	7.9	2.2
Cc1nn2c(nc(N3CCCCC3)c3ccccc32)c1C=O	-0.5	14.8	53.2*	-27.9	-20.4
CCNC(=O)/C(C#N)=C/c1c(N(Cc2ccccc2)Cc2ccccc2)nc2ccccn2c1=O	-0.5	17.0	56.3*	65.6*	22.1
CC(C)c1ccc(NC(=O)[C@H]2CSCN2C(=O)[C@@H]2CCC(=O)N2)cc1	.	-11.3	.	2.8	-2.1
CC(=O)c1ccc(N2CCC(c3cc(-c4ccc(Cl)cc4)n[nH]3)CC2)c([N+](=O)[O-])c1	-0.4	74.0*	30.7	12.8	8.5
COc1cccc(N2C(=O)CC(NNc3nc4ccccc4s3)C2=O)c1 (stereo not given)	.	-8.8	.	68.7*	39.2
CCCS(=O)(=O)N1CCC(C(=O)NCCC(C)C)CC1	0.0	-35.3	-1.6	3.2	-4.3
O=C(COC(=O)[C@@H]1CCCN1S(=O)(=O)c1ccccc1F)Nc1ccc(OC(F)F)cc1	-0.5	-8.4	-5.4	2.4	-1.7
O=C(CN1CC[n+]2c(-c3cccs3)csc21)c1ccc(Br)cc1	-0.3	60.0*	20.1	30.3	0.8
O=c1oc2cc(Cl)ccc2n1CSc1nc2ccccc2s1	-0.3	0.1	3.8	104.4*	62.5
Cc1ccc(-c2csc(NC(=O)CN3CC(C)OC(C)C3)n2)cc1 (stereo not given)	.	-3.7	.	3.9	0.2
CC(C)NCCOc1cccc(Br)c1	0.8	0.0	-2.3	-18.8	-2.4
O=C(Nc1nc2ccccc2n1CCN1CCOCC1)c1ccc(COc2ccccc2Br)o1	0.0	34.1	54.6*	3.4	-2.5
Cc1ccc(S(=O)(=O)N2CCOCC2)cc1NC(=O)CSc1cccc[n+]1[O-]	-0.1	-16.0	-5.2	-9.8	-2.7
Cc1cc(Nc2cccc([N+](=O)[O-])c2)n2c(nc3ccccc32)c1C#N	-0.3	76.2*	15.2	40.5	26.5
SMILES	Hsp70 activator	T cruzi inh	L major viab	HSF-1 act	HSF1 inhib
Cc1cc(C)n(-c2nnc(C)n2/N=C/c2cc(Br)ccc2OCc2ccccc2)n1	0.2	11.9	89.2*	32.0	35.8
CN1C=C/C(=C\c2cc[n+](C)c3ccccc23)c2ccccc21	-0.1	55.9*	100.6*	-7.9	-0.1
Cc1cc(S(=O)(=O)NCc2ccccc2)ccc1OCC(=O)NCc1ccccn1	.	2.5	.	-28.2	-4.4
CC(C)CCN1CCN(Cc2cccn2-c2ccc(Cl)cn2)CC1CCO (stereo not given)	0.1	19.2	73.4*	-3.1	-3.9
CC(C)Cc1nc2oc3c(N4CCN(CCO)CC4)ncnc3c2c2c1CCCC2	-0.3	24.6	51.7*	-8.2	5.6
CC(C)CC(=O)NC(Nc1ccccc1F)C(Cl)(Cl)Cl (stereo not given)	-0.4	0.4	63.0*	6.7	3.4
Cc1ccccc1Nc1nc(-c2cccnc2)nc2ccccc12	-0.1	58.9*	77.9*	28.8	3.2
CCCCCn1c(=O)[nH]c2cc(C(=O)NCCN3CCC(C)CC3)ccc2c1=O	.	4.9	.	-57.2	-46.7
COc1ccc2c(c1)CC/C(=C\C=C\c1ccccc1OC)C2=O	-0.1	10.0	4.2	57.9*	52.9
CCN(CC(=O)NC1CCS(=O)(=O)C1)S(=O)(=O)c1ccc(C)c(C)c1 (stereo not given)	-0.3	-3.4	54.9*	-0.8	-14.4
CCNc1nc(N2CCCC2)nc(N2CCCC2)n1	-0.4	-12.0	72.8*	34.0	9.2
CCc1ccc(S(=O)(=O)Nc2ccc(O)c3ccccc23)cc1	.	4.0	.	78.3*	25.3
Cc1cc(C)c(NC(=S)N(CCCN2CCOCC2)Cc2cccnc2)c(C)c1	-0.5	27.4	5.6	11.4	-1.9
CN(NC(=O)c1ccccc1Cl)c1ncc(C(F)(F)F)cc1Cl	.	-16.0	.	-1.4	-7.0
Cc1nc2c(C)cccc2c2c1CCS2	.	-3.8	.	-10.3	-1.6
CN(C1=C(N2CCOCC2)C(=O)c2ccccc2C1=O)c1ccccc1	-0.3	-1.4	58.6*	-11.5	-2.2
Cc1ccc(-c2nnn(CC(=O)N(c3ccccc3)C(C(=O)NCC3CCCO3)c3ccc(Cl)cc3)n2)cc1 (stereo not given)	0.1	15.5	14.4	33.5	-1.7
C=CCNC(=S)NC(CC(=O)OC)c1ccc2c(c1)OCO2 (stereo not given)	-0.2	-5.5	5.1	11.7	-9.0
S=c1[nH]nc(C2(c3ccccc3)CCCC2)o1	.	10.8	.	-3.9	1.9
CC1CC(C)CN(CCCNS(=O)(=O)c2cc(Br)cc3c2N(C(=O)C2CC2)CC3)C1 (stereo not given)	.	-9.3	.	2.3	-1.8
O=C(O)c1cccc(COc2ccccc2Cl)c1	.	2.5	.	-88.4	-86.2*
O=C(Cn1cncn1)N/N=C/c1cccc(Cl)c1	.	2.3	.	2.9	-11.1
COc1cc(-c2nnc(SC/C=C/c3ccccc3)n2N)cc(OC)c1OC	0.0	-12.5	15.7	79.2*	45.7
COc1cc2cc(CN(CCc3ccccc3C)C(=S)NCCCN3CCOCC3)c(=O)[nH]c2cc1OC	0.3	4.4	8.4	1.3	-3.1
NNC(=O)CSc1nc(-c2ccccc2)nc2c1CCCC2	-0.2	10.6	-11.1	17.7	5.9
SMILES	Hsp70 activator	T cruzi inh	L major viab	HSF-1 act	HSF1 inhib
O=C(O)CCC(=O)Nc1ccc(Cc2ccc(NC(=O)CCC(=O)O)c(O)c2)cc1O	-0.2	1.7	-5.5	19.4	7.0
COc1ccc(-c2c(C)c3cc(O)ccc3oc2=O)cc1OC	.	1.1	.	66.9*	25.8
COc1ccc(CCN2CCC(Nc3nc4ccccc4n3Cc3ccc(F)cc3)CC2)cc1	-0.5	36.4	100.4*	-15.7	-19.7
Cc1ccc(C(=O)Nc2cccnc2N2CCN(C)CC2)cc1	-0.2	-4.7	-9.2	9.1	2.1
Fc1ccc(Nc2cccc3nccnc23)cc1	0.1	-0.3	50.4*	2.6	0.7
CC(NCCC(c1ccccc1)c1ccccc1)c1ccccc1 (stereo not given)	-0.3	15.3	80.9*	-15.3	4.2
